The target in experiment [1] is Mitogen-activated protein kinase 12 (Homo sapiens) (UniProt P53778). The experiment is described as follows: Inhibition of p38g in human SKCO1 cells at 1 uM after 4 hrs using biotin labeled DLKPGNLAVNEDCELK probe by mass-spectrometric analysis relative to control. Format: cell-based.
Experiment [2] deals with MAP/microtubule affinity-regulating kinase 3 (Homo sapiens) (UniProt P27448). The experiment is described as follows: Inhibition of MARK3 in human SKCO1 cells at 1 uM after 4 hrs using biotin labeled EVAIKIIDKTQLNPTSLQK probe by mass-spectrometric analysis relative to control. Format: cell-based.
Sequence of MAP/microtubule affinity-regulating kinase 3 (Homo sapiens) (P27448 whole entry, looked up, the tested form may be a part): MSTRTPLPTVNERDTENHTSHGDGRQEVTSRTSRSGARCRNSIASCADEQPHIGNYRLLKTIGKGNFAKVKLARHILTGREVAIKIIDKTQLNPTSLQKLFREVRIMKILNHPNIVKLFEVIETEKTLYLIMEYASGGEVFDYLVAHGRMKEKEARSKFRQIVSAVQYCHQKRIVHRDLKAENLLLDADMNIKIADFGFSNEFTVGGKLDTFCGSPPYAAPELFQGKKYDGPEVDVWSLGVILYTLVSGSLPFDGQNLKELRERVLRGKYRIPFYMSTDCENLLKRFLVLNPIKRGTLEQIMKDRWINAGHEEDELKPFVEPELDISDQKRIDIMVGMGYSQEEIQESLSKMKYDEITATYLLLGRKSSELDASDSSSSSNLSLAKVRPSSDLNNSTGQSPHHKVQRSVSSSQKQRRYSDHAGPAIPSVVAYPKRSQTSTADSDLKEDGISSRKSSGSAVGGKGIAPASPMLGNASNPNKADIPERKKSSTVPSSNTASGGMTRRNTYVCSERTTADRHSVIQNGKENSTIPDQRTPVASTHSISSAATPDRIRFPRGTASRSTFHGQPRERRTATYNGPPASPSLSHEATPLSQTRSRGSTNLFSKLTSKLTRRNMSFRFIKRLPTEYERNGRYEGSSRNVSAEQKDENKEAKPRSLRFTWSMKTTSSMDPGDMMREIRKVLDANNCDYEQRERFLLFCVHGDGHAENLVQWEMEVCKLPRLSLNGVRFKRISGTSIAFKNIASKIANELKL
Experiment [3] has as its target TGF-beta receptor type-2 (Homo sapiens) (UniProt P37173). The experiment is described as follows: Inhibition of human TGFBR2 (218 to 567 residues) expressed in bacterial expression system assessed as enzyme activity at 1 uM by KINOMEScan assay relative to control. Also noted: scale not given: the % may be the effect or the level left. In short, it runs like this:
(§1)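 In vitro ATP-site competition binding assay across a panel of 456 kinases, with compound tested at 1 and 10 μM.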

For experiment [4] the target is unchanged. The experiment is described as follows: Inhibition of human TGFBR2 (218 to 567 residues) expressed in bacterial expression system assessed as enzyme activity at 10 uM by KINOMEScan assay relative to control. Also noted: scale not given: the % may be the effect or the level left. The essentials:
as §1

Experiment [5] addresses Eukaryotic translation initiation factor 2-alpha kinase 3 (Homo sapiens) (UniProt Q9NZJ5). The experiment is described as follows: Inhibition of PEK in human SKCO1 cells at 1 uM after 4 hrs using biotin labeled DLKPSNIFFTMDDVVK probe by mass-spectrometric analysis relative to control. Format: cell-based.
In experiment [6] the target is Dual specificity mitogen-activated protein kinase kinase 1 (Homo sapiens) (UniProt Q02750). The experiment is described as follows: Inhibition of full length human MEK1 (1 to 393 residues) expressed in mammalian expression system assessed as enzyme activity at 1 uM by KINOMEScan assay relative to control. More on the design: scale not given: the % may be the effect or the level left. The essentials: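 In vitro ATP-site competition binding assay (KinomeScan) across a panel of 456 kinases. Compound was tested at 1 and 10 μM. The read-out is the binding inhibition score relative to control.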
Sequence of Dual specificity mitogen-activated protein kinase kinase 1 (Homo sapiens) (Q02750 whole entry, the tested form may be a part): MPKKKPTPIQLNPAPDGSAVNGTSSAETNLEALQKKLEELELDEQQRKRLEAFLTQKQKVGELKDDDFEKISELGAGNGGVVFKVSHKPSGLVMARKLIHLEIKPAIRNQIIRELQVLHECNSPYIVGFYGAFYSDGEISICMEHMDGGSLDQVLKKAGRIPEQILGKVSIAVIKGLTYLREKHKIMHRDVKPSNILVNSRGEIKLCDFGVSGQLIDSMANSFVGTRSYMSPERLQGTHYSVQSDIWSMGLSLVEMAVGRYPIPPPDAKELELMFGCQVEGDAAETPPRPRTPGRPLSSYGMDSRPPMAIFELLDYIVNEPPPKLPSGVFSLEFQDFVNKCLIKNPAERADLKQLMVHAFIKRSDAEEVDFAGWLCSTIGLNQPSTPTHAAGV

The target of experiment [7] is T1, 80S Ribosome (Homo sapiens) (UniProt P08865+P42677+P62753+P15880+P23396+P61247+P62701+P22090+P46782+P62081+P62241+P46781+P46783+P62280+P25398+P62277+P62263+P62841+P62244+P62249+P08708+P62269+P39019+P60866+P63220+P62266+P62847+P62851+P62854+P62979+P62857+P62273+P62861+P39023+P36578+P46777+Q02878+P18124+P62424+P62917+P32969+P27635+P62906+P62913+P30050+P26373+P40429+P50914+P61313+P18621+Q07020+Q02543+P84098+P46778+P35268+P62829+P62750+P83731+P61254+P61353+P46776+P46779+P47914+P62888+P62899+P62910+P49207+P42766+P18077+Q9Y3U8+P83881+P61927+P61513+P63173+P62891+P62945+P05388+P05386). The experiment is described as follows: Binding affinity to RPL10 in human NCI-H23 cells at 1 uM by mass spectrometry based pull down assay. Format: cell-based.

In experiment [8] the target is Heterogeneous nuclear ribonucleoprotein H2 (Homo sapiens) (UniProt P55795). The experiment is described as follows: Binding affinity to HNRNPH2 in human NCI-H358 cells at 1 uM by mass spectrometry based pull down assay. Format: cell-based.
Experiment [9] concerns the target Cyclin-dependent kinase 4 (Homo sapiens) (UniProt P11802). The experiment is described as follows: Binding affinity to CDK4 in human NCI-H358 cells at 1 uM by mass spectrometry based pull down assay. Format: cell-based.
Experiment [10] addresses Dual specificity mitogen-activated protein kinase kinase 2 (Homo sapiens) (UniProt P36507). The experiment is described as follows: Binding affinity to MAP2K2 in human NCI-H23 cells at 1 uM by mass spectrometry based pull down assay. Format: cell-based.
Experiment [11] has as its target Clathrin light chain A (Homo sapiens) (UniProt P09496). The experiment is described as follows: Binding affinity to CLTA in human NCI-H358 cells at 1 uM by mass spectrometry based pull down assay. Format: cell-based.
Experiment [12] concerns the target T2, Dual specificity mitogen-activated protein kinase kinase 3 (Homo sapiens) (UniProt P46734).
T2 sequence (whole entry): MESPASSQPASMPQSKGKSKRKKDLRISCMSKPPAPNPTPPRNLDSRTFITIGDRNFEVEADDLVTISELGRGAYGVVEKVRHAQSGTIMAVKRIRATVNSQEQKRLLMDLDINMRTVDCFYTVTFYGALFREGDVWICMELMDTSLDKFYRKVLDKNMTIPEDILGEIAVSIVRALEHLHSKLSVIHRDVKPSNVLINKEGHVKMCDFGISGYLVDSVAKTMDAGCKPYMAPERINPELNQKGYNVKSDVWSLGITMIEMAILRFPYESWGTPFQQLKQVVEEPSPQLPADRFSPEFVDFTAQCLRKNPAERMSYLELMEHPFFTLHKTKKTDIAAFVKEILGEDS
The experiment is described as follows: Binding affinity to MAP2K3 in human NCI-H358 cells at 1 uM by mass spectrometry based pull down assay. Format: cell-based.

In experiment [13] the target is 14-3-3 protein epsilon (Homo sapiens) (UniProt P62258). The experiment is described as follows: Binding affinity to YWHAE in human NCI-H358 cells at 1 uM by mass spectrometry based pull down assay. Format: cell-based.
Sequence of 14-3-3 protein epsilon (Homo sapiens) (P62258 whole entry, canonical isoform): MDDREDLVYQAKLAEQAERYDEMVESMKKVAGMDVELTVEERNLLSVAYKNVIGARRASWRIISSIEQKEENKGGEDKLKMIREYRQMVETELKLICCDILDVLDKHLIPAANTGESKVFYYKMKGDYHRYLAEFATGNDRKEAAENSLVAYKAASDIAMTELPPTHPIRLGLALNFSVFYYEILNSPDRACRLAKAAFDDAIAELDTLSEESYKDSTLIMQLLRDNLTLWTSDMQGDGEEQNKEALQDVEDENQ
Experiment [14] concerns the target Serine/threonine-protein phosphatase 2A catalytic subunit beta isoform (Homo sapiens) (UniProt P62714). The experiment is described as follows: Binding affinity to PPP2CB in human NCI-H358 cells at 1 uM by mass spectrometry based pull down assay. Format: cell-based.
Experiment [15] addresses T1, 80S Ribosome (Homo sapiens). The experiment is described as follows: Binding affinity to RPL5 in human NCI-H358 cells at 1 uM by mass spectrometry based pull down assay. Format: cell-based.
Experiment [16] addresses Testis-expressed protein 264 (Homo sapiens) (UniProt Q9Y6I9). The experiment is described as follows: Binding affinity to TEX264 in human NCI-H23 cells at 1 uM by mass spectrometry based pull down assay. Format: cell-based.
The target of experiment [17] is Large ribosomal subunit protein bL19m (Homo sapiens) (UniProt P49406). The experiment is described as follows: Binding affinity to MRPL19 in human NCI-H23 cells at 1 uM by mass spectrometry based pull down assay. Format: cell-based.
For experiment [18], the target named is Transforming growth factor-beta-induced protein ig-h3 (Homo sapiens) (UniProt Q15582). The experiment is described as follows: Binding affinity to TGFBI in human NCI-H358 cells at 1 uM by mass spectrometry based pull down assay. Format: cell-based.
Sequence of Transforming growth factor-beta-induced protein ig-h3 (Homo sapiens) (Q15582 whole entry): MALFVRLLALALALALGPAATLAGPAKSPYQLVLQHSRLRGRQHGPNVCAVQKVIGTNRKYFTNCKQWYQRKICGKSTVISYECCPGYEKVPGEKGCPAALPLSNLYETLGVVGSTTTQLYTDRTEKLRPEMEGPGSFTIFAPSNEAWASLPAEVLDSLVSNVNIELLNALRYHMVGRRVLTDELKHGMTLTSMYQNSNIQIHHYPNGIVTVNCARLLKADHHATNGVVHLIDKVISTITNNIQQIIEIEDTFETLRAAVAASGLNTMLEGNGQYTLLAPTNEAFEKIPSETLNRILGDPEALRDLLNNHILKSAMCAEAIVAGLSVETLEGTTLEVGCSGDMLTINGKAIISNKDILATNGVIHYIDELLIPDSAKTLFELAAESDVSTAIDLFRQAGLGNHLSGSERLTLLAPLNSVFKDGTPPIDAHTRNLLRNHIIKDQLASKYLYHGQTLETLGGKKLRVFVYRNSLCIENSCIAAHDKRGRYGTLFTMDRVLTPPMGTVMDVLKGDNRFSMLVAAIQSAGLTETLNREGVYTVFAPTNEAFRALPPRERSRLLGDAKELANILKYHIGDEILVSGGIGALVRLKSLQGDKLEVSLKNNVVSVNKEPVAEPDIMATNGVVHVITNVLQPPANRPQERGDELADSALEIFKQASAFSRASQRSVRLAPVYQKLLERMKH
Experiment [19] concerns the target Clathrin heavy chain 1 (Homo sapiens) (UniProt Q00610). The experiment is described as follows: Binding affinity to CLTC in human NCI-H23 cells at 1 uM by mass spectrometry based pull down assay. Format: cell-based.
The target of experiment [20] is Plectin (Homo sapiens) (UniProt Q15149). The experiment is described as follows: Binding affinity to PLEC in human NCI-H358 cells at 1 uM by mass spectrometry based pull down assay. Format: cell-based.
Experiment [21] addresses Ubiquitin-associated protein 2-like (Homo sapiens) (UniProt Q14157). The experiment is described as follows: Binding affinity to UBAP2L in human NCI-H358 cells at 1 uM by mass spectrometry based pull down assay. Format: cell-based.
For experiment [22], the target named is Mitogen-activated protein kinase 3 (Homo sapiens) (UniProt P27361). The experiment is described as follows: Binding affinity to MAPK3 in human NCI-H23 cells at 1 uM by mass spectrometry based pull down assay. Format: cell-based.
Sequence of Mitogen-activated protein kinase 3 (Homo sapiens) (P27361 whole entry): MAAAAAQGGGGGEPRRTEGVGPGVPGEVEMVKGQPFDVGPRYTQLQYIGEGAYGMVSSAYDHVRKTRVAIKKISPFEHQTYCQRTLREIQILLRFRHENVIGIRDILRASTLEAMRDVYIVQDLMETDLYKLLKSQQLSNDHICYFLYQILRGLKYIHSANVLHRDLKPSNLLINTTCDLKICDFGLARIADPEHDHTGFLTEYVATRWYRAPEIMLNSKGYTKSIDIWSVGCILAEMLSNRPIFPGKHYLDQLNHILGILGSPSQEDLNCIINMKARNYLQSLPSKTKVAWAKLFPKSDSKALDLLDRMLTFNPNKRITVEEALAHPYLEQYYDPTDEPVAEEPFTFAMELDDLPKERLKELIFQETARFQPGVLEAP
Experiment [23] concerns the target T1, 80S Ribosome (Homo sapiens). The experiment is described as follows: Binding affinity to RPS24 in human NCI-H358 cells at 1 uM by mass spectrometry based pull down assay. Format: cell-based.

Each structure is given as a SMILES string. Calls of active or inactive are those of the source. No cut-off for these calls is given here.

Sequence of TGF-beta receptor type-2 (Homo sapiens) (P37173 whole entry, the tested form may be a part): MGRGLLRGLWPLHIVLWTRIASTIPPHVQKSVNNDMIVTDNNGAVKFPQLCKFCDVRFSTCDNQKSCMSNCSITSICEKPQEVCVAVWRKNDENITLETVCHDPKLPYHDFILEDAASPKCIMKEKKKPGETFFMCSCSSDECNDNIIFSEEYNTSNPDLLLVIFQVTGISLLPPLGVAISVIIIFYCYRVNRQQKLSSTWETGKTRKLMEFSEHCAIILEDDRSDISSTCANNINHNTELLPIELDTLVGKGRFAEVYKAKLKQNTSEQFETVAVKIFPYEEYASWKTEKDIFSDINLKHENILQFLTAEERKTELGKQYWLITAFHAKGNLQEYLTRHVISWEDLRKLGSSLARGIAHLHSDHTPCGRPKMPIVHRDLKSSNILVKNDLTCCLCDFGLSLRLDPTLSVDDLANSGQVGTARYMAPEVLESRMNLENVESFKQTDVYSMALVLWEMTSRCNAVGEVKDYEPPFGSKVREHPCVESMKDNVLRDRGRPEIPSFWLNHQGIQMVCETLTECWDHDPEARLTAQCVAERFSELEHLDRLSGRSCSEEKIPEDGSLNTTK
Sequence of Mitogen-activated protein kinase 12 (Homo sapiens) (P53778 whole entry): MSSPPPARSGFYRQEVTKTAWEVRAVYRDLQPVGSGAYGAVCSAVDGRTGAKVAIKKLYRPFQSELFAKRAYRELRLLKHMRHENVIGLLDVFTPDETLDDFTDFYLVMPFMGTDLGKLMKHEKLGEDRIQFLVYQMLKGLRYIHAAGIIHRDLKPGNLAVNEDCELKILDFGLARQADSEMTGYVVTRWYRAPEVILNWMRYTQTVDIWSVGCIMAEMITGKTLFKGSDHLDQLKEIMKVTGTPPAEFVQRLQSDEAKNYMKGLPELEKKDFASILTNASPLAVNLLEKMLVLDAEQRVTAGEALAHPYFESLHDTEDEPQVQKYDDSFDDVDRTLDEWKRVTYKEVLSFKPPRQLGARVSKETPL
Sequence of Cyclin-dependent kinase 4 (Homo sapiens) (P11802 whole entry): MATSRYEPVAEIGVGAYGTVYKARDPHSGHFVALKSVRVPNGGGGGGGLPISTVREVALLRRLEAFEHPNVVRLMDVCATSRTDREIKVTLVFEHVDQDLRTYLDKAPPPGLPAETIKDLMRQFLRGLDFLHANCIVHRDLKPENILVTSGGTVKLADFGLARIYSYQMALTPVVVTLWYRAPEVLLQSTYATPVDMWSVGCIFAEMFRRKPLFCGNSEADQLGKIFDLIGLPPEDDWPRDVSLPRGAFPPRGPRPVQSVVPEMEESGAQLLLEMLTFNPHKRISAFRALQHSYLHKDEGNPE
Sequence of Serine/threonine-protein phosphatase 2A catalytic subunit beta isoform (Homo sapiens) (P62714 whole entry, canonical isoform): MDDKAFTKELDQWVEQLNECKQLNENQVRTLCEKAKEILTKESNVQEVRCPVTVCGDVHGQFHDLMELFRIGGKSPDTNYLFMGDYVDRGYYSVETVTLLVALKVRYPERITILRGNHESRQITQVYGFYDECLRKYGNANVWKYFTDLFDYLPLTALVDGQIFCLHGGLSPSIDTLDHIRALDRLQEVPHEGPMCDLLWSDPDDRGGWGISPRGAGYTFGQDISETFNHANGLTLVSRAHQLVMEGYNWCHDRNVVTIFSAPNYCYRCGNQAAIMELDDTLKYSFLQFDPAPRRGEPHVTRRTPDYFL
Sequence of Dual specificity mitogen-activated protein kinase kinase 2 (Homo sapiens) (P36507 whole entry): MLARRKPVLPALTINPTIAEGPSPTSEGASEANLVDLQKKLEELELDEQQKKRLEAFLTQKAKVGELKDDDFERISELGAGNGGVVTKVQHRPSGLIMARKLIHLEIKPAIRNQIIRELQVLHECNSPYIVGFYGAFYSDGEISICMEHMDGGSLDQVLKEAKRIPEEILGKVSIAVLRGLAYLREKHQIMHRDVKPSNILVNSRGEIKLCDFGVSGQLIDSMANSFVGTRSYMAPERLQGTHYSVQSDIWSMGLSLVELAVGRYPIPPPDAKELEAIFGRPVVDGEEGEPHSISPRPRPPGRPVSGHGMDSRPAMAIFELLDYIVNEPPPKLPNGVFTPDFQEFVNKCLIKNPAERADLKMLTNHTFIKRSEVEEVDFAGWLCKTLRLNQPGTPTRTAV
Sequence of Clathrin light chain A (Homo sapiens) (P09496 whole entry): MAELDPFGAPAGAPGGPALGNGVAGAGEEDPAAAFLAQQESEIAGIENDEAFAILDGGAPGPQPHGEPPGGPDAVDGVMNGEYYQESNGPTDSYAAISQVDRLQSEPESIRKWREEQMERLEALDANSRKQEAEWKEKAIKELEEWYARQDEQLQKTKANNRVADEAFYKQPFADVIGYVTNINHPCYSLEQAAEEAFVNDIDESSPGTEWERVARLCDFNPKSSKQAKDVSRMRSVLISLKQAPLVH

Usually inhibition stands for the relative decrease from the control value, in per cent. As to `C=CC(=O)Nc1ccccc1Nc1nc(Nc2ccc(N3CCN(C)CC3)cc2)ncc1Cl`, the inhibition in [1] is -8.5%; in [2], 8.6%.
As to `COc1cc(O)c2c(c1)/C=C/C[C@H](O)[C@H](O)C(=O)/C=C\C[C@H](C)OC2=O`, the Activity was 3.8% in [3], 0.9% in experiment [4] and 0.65% in [6]. Further, the inhibition in experiment [5] is -10%.
On to `C=CC(=O)Nc1ccccc1Nc1nc(Nc2ccc(N3CCN(CCOCCOCCOCCNC(=O)CCCC[C@@H]4SC[C@@H]5NC(=O)N[C@@H]54)CC3)cc2)ncc1Cl`, for which the outcome in experiment [7], in experiment [8], in experiment [9], in experiment [10], in [11] and in experiment [12] was Active. Further, the outcome in experiment [13], in experiment [14], in [15], in experiment [16], in experiment [17] and in [18] was Active. The result in experiment [19], in experiment [20], in experiment [21], in experiment [22] and in experiment [23] was Active.

These data come from ChEMBL document CHEMBL4118021, “Studies of TAK1-centered polypharmacology with novel covalent TAK1 inhibitors” (Bioorg Med Chem, 2017).
